Measurements: ChEMBL document CHEMBL1125368, “Thiophene systems. 14. Synthesis and antihypertensive activity of novel 7-(cyclic amido)-6-hydroxythieno[3,2-b]pyrans and related compounds as new potassium channel activators” (1992)

Assays:
Type in all cases: functional
[1] = species on record: Oryctolagus cuniculus; test: The compound was tested for increase in [86Rb+] efflux in rabbit isolated mesenteric artery over basal rate at a concentration of 30 uM
Outline: (§1)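 Vessel rings from freshly killed rabbits, held on steel wires in physiological buffer at 37 °C gassed with 95% O2/5% CO2. Rings loaded with 86Rb (4-5 μCi/mL) for 3-4 h, then moved in pairs through 4 mL buffer tubes every 10 min. Basal efflux taken over 30-40 min, followed by test compound in about five vials, then compound-free washout for 10-20 min. Efflux aliquots and overnight-digested tissue counted by liquid scintillation.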

[2] = species on record: Rattus norvegicus; test: The compound was tested for 30% reduction in mean arterial blood pressure(MAP)
Outline: (§2)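 Conscious SHR with an arterial catheter exteriorized at the nape, held in Bollman restraint cages after a 60-min postsurgical recovery. Only rats with MAP >150 mmHg were used. Single oral gavage dose in distilled water (range 0.003-20 mg/kg), pressure monitored continuously for 4 h by transducer. Maximal % change from predrug MAP over 240 min, N ≥ six rats. ED30 from regression over the linear part of the dose-response, with 95% confidence limits.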

[3] = species on record: Oryctolagus cuniculus; test: The compound was tested for increase in [86Rb+] efflux in rabbit isolated mesenteric artery over basal rate at a concentration of 3 uM.; outline: as §1
[4] = test system: Rattus norvegicus; test: Maximal change in rat mean arterial blood pressure after 20 mg/kg p.o.; details: route oral; outline: as §2
[5] = species on record: Oryctolagus cuniculus; test: The compound was tested for increase in [86Rb+] efflux in rabbit isolated mesenteric artery over basal rate at a concentration of 10 uM; outline: as §1
[6] = species on record: Oryctolagus cuniculus; test: The compound was tested for increase in [86Rb+] efflux in rabbit isolated mesenteric artery over basal rate at a concentration of 100 uM; outline: as §1
[7] = species on record: Oryctolagus cuniculus; test: The compound was tested for increase in [86Rb+] efflux in rabbit isolated mesenteric artery over basal rate at a concentration of 10 uM.; outline: as §1
[8] = species on record: Oryctolagus cuniculus; test: The compound was tested for increase in [86Rb+] efflux in rabbit isolated mesenteric artery over basal rate at a concentration of 1 uM.; outline: as §1
[9] = species on record: Oryctolagus cuniculus; test: The compound was tested for increase in [86Rb+] efflux in rabbit isolated mesenteric artery over basal rate at a concentration of 30 uM.; outline: as §1
[10] = test system: Rattus norvegicus; test: The compound was tested for antihypertensive activity measured as maximal change in mean arterial blood pressure(MAP), after oral administration of 1 mg/kg of the compound.; outline: as §2
[11] = test system: Rattus norvegicus; test: The compound was tested for antihypertensive activity measured as maximal change in mean arterial blood pressure(MAP), after oral administration of 20 mg/kg of the compound.; outline: as §2
[12] = species on record: Oryctolagus cuniculus; test: The compound was tested for increase in [86Rb+] efflux in rabbit isolated mesenteric artery over basal rate at a concentration of 100 uM.; outline: as §1
[13] = species on record: Oryctolagus cuniculus; test: The compound was tested for increase in [86Rb+] efflux in rabbit isolated mesenteric artery over basal rate at a concentration of 3 uM; outline: as §1
[14] = species on record: Oryctolagus cuniculus; test: The compound was tested for increase in [86Rb+] efflux in rabbit isolated mesenteric artery over basal rate at a concentration of 100 uM( Values in parentheses indicates 95%confidence limits); outline: as §1
[15] = Rattus norvegicus, Arterial blood, read-out: ED30

CC1(C)Oc2cc([N+](=O)[O-])sc2[C@@H](N2CCCCC2=O)[C@@H]1O (stereo in doubt; 32)
Increase [1]: 60%
ED30 [2]: 0.015 mg/kg
Increase [3]: 41%
Change [4]: -65%
Increase [5]: 56%

CC1(C)C=C(N2CCCCC2)c2sc([N+](=O)[O-])cc2O1
Change [4]: -17%

CC(=O)c1cc2c(s1)[C@@H](N1CCCC1=O)[C@H](O)C(C)(C)O2
Increase [6]: 57%
Increase [1]: 40%
ED30 [2, 15]: 0.2 mg/kg
Change [4]: -62%
Increase [5]: 37%

CC1(C)Oc2cc([N+](=O)[O-])sc2[C@@H](N2CCCC2=O)[C@@H]1O
Increase [6]: 114%
Increase [7]: 67%
Increase [8]: 48%
Increase [9]: 110%
ED30 [2, 15]: 0.19 mg/kg
Change [4]: -60%

CC1(C)Oc2cc([N+](=O)[O-])sc2[C@@H](N2CCCCC2=O)[C@@H]1O (stereo in doubt; 40)
Increase [6]: 19%
Increase [8]: 2%
Increase [9]: 11%
ED30 [2]: 1.9 mg/kg
Change ([10]; 1 mg/kg): -19%
Increase [5]: 19%

CC1(C)Oc2cc([N+](=O)[O-])sc2[C@@H](N2Cc3ccccc3C2=O)[C@@H]1O
ED30 [2, 15]: 0.22 mg/kg
Change [10]: -58%
Change [4]: -61%

CC1(C)Oc2cc([N+](=O)[O-])sc2[C@@H](N2CCCNC2=O)[C@@H]1O
Change [11]: -7%

COC(=O)c1cc2c(s1)[C@@H](N1CCCCC1=O)[C@H](O)C(C)(C)O2
Increase [6]: 63%
Increase [9]: 51%
Change [4]: -37%

CNC(=O)c1cc2c(s1)[C@@H](N1CCCCC1=O)[C@H](O)C(C)(C)O2.O
Increase [12]: 25%
Change [11]: -29%

CC1(C)Oc2cc(C#N)sc2[C@@H](N2CCCC2=O)[C@@H]1O
ED30 [2, 15]: 0.07 mg/kg
Change [4]: -67%

CC1(C)Oc2cc(C(=O)C(F)(F)F)sc2[C@@H](N2CCCC2=O)[C@@H]1O
Change [10]: -55%
Change [4]: -68%

CC1(C)C=C(n2ccccc2=O)c2cc(C#N)ccc2O1 [BIMAKALIM]
ED30 [2, 15]: 0.01 mg/kg

CC1(C)C=C(N2CCCCC2=O)c2sc([N+](=O)[O-])cc2O1
Change [4]: -5%

CC1(C)Oc2cc([N+](=O)[O-])sc2[C@@H](N2CCCCC2=O)[C@@H]1O (stereo in doubt; 41)
Increase [12]: 53%
Increase [7]: 80%
Increase [8]: 26%
Increase [9]: 91%
ED30 [2]: 0.013 mg/kg
Change ([10]; 1 mg/kg): -63%
Increase [13]: 66%

CC1(C)Oc2cc([N+](=O)[O-])sc2[C@@H](n2ccccc2=O)[C@@H]1O
Increase [1]: 0%
Change [10]: -10%
Change [11]: -57%

CC1(C)Oc2ccsc2[C@@H](N2CCCCC2=O)[C@@H]1O
Increase [6]: 40%
Increase [9]: 26%
Change [4]: -53%
Increase [5]: 7%

CC1(C)Oc2ccsc2[C@@H](N2CCCCCC2=O)[C@@H]1O
Increase [6]: 0%
Change [11]: -12%

CN(C)C(=O)c1cc2c(s1)[C@@H](N1CCCCC1=O)[C@H](O)C(C)(C)O2
Increase [6]: 32%
Change [10]: -7%
Change [11]: -63%

CC1(C)Oc2cc(Br)sc2[C@@H](N2CCCCC2=O)[C@@H]1O
Increase [1]: 42%
Change [4]: -64%

CC1(C)Oc2ccc(C#N)cc2[C@@H](N2CCCC2=O)[C@@H]1O [LEVCROMAKALIM]
Increase [14]: 104%
Increase [1]: 73%
ED30 [2, 15]: 0.19 mg/kg
Increase [5]: 46%
Increase [13]: 41%

CC1(C)Oc2cc([N+](=O)[O-])sc2[C@@H](N2CCNC2=O)[C@@H]1O
Change [11]: -3%

CC1(C)Oc2cc(C(=O)c3ccccc3)sc2[C@@H](N2CCCC2=O)[C@@H]1O
Increase [6]: 58%
Increase [9]: 33%
Change [10]: -4%
Change [4]: -50%
Increase [5]: 0%

CC1(C)Oc2ccsc2[C@@H](N2CCCC2=O)[C@@H]1O
Increase [6]: 25%
Increase [9]: 8%
ED30 [2, 15]: 5.03 mg/kg
Change [4]: -55%
Increase [5]: 0%

CC1(C)Oc2cc(C(=O)O)sc2[C@@H](N2CCCCC2=O)[C@@H]1O
Change [11]: -9%

Cc1cc2c(s1)[C@@H](N1CCCC1=O)[C@H](O)C(C)(C)O2
Change [4]: -28%

CC1(C)C=C(n2ccccc2=O)c2sc([N+](=O)[O-])cc2O1
Change [4]: -14%

CC1(C)Oc2cc(C(N)=O)sc2[C@@H](N2CCCCC2=O)[C@@H]1O
Increase [6]: 92%
Increase [9]: 75%
ED30 [2, 15]: 0.2 mg/kg
Change [4]: -68%
Increase [5]: 73%

CC(=O)c1cc2c(s1)[C@@H](N1CCCCC1=O)[C@H](O)C(C)(C)O2
Increase [6]: 26%
Increase [1]: 38%
ED30 [2, 15]: 0.09 mg/kg
Change [4]: -67%
Increase [5]: 13%

CC1(C)Oc2cc(Br)sc2[C@@H](N2CCCC2=O)[C@@H]1O
Increase [6]: 90%
Increase [1]: 64%
Change [10]: -3%
Change [4]: -43%
Increase [5]: 65%

CC1(C)Oc2cc([N+](=O)[O-])sc2[C@@H](N2CCCCCC2=O)[C@@H]1O
Increase [1]: 25%
Change [11]: -34%

CC1(C)Oc2cc([N+](=O)[O-])sc2[C@@H](N2CCCCC2=O)[C@@H]1O (relative stereo)
Change [11]: -24%

CC1(C)Oc2ccsc2[C@@H](N2CCCC2)[C@@H]1O
Increase [6]: 0%
Change [4]: -14%

CC1(C)Oc2cc(C#N)sc2[C@@H](N2CCCCC2=O)[C@@H]1O
Increase [6]: 0%
Increase [9]: 11%
ED30 [2, 15]: 0.03 mg/kg
Change [11]: -66%

COC(=O)c1cc2c(s1)[C@@H](N1CCCC1=O)[C@H](O)C(C)(C)O2
Change [4]: -31%

CC1(C)Oc2cc(C(=O)OCc3ccccc3)sc2[C@@H](N2CCCC2=O)[C@@H]1O
Change [4]: -14%

CC1(C)Oc2cc([N+](=O)[O-])sc2[C@@H](N2CC(=O)NCC2=O)[C@@H]1O
Increase [6]: 0%
Change [11]: -4%

CC1(C)Oc2ccsc2[C@@H](N2CCCCC2)[C@@H]1O
Increase [6]: 0%
Change [4]: -6%
